Assay type in all cases: cell-based
One test has as its system MCF-7. The experiment in a line: Antiproliferative SRB assay, MCF-7. The following applies: Homo sapiens, MCF7, 72 h, read-out: MCF-7 IC50 (μM) ± SD. The method in brief:
(§1)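 Cells from ATCC, grown in RPMI-1640 with 10% heat-inactivated FBS and penicillin–streptomycin at 37 °C, 5% CO2. They were trypsinized and seeded 24 h before treatment. Test compound was given at 0.01, 0.1, 1, 10 and 100 μg mL−1 for 72 h beside untreated controls. Cells were fixed in 10% TCA (1 h, 4 °C), stained with 0.4% SRB (10 min, dark), rinsed in 1% acetic acid, dissolved in Tris–HCl, and read at 540 nm.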
Background: Sulforhodamine B stains cellular protein and so reports cell mass.

Another test deals with HepG2. The experiment in a line: Antiproliferative SRB assay, HepG2. As to conditions: Homo sapiens, HepG2, 72 h, read-out: HepG2 IC50 (μM) ± SD. The method in brief: as §1
Another test deals with HCT116. In words: Antiproliferative SRB assay, HCT116. As to conditions: Homo sapiens, HCT-116, 72 h, read-out: HCT116 IC50 (μM) ± SD. The method in brief: as §1
The next test has as its system EA.hy926. The experiment in a line: SRB assay on normal cells EA.hy926. The following applies: Homo sapiens, EA.hy 926, 72 h, read-out: EA.hy926 IC50 (μM) ± SD. The method in brief:
as §1

As a reminder, the IC50 is the point on the concentration scale where inhibition reaches its midpoint. For the molecule `O=C(NNc1nc(-c2ccccc2)cs1)c1cc2ccccc2oc1=O` [6a, 2-Oxo-N′-(4-phenylthiazol-2-yl)-2H-chromene-3-carbohydrazide], the half-inhibitory concentration (IC50) with MCF-7 amounted to 72.9 µM; in the test with HepG2, 36.5 µM; in the test on HCT116, 82.5 µM; in the test on EA.hy926, 31.9 µM.

As for `COc1cccc2c1C(=O)c1c(O)c3c(c(O)c1C2=O)C[C@@](O)(C(=O)CO)C[C@@H]3O[C@H]1C[C@H](N)[C@H](O)[C@H](C)O1` [Doxorubicin, reference compound], the IC50 worked out at 2.1 µM in the test on MCF-7, 1.6 µM in the test on HepG2, 1.9 µM with HCT116 and 1.7 µM with EA.hy926.

As for `N#CCC(=O)NNc1nc(-c2ccccc2)cs1` [compound 7, 2-cyano-N′-(4-phenylthiazol-2-yl)acetohydrazide], the IC50 amounted to 10.3 µM in the test with MCF-7, 9.9 µM with HepG2, 6.5 µM with HCT116 and 11.6 µM with EA.hy926.
